From ChEMBL document CHEMBL3817726, “Chemically Diverse Group I p21-Activated Kinase (PAK) Inhibitors Impart Acute Cardiovascular Toxicity with a Narrow Therapeutic Window” (J Med Chem, 2016)

Experiments:
[1] = biological target: Serine/threonine-protein kinase PAK 1 (Homo sapiens, UniProt Q13153); experiment: Inhibition of human recombinant N-terminal 6-His-tagged PAK1 kinase domain (249 to 545 residues) expressed in Escherichia coli BL21(DE3) assessed as phosphorylation of coumarin labeled FRET peptide substrate at Ser/Thr19 preincubated for 10 mins followed by ATP addition measured after 60 mins by Z'-LYTE assay
[2] = biological target: Serine/threonine-protein kinase PAK 1/PAK 2 (Homo sapiens, UniProt Q13177+Q13153); experiment: Inhibition of PAK1/2 in human EBC1 cells assessed as phosphorylation of MEK1 at serine 298 after 2 hrs by HTRF assay; format: cell-based
[3] = biological target: Serine/threonine-protein kinase PAK 2 (Homo sapiens, UniProt Q13177); experiment: Inhibition of human recombinant PAK2 assessed as phosphorylation of coumarin labeled FRET peptide substrate at Ser/Thr19 preincubated for 10 mins followed by ATP addition measured after 60 mins by Z'-LYTE assay
[4] = Fraction unbound in mouse plasma at 25 to 50 mg/kg, po; format: ADME, organism-based
[5] = Cmax associated with acute adverse effect in mouse at 25 to 50 mg/kg, po; format: ADME, organism-based; conditions: in vivo
Summary of the method: (§1)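 Mouse tolerability studies tested multiple doses, given orally or intraperitoneally. Plasma drug concentrations were measured, including at a 15 min time point. The minimum concentration associated with adverse clinical signs or death was taken as the adverse Cmax and was converted to an unbound value.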

Mus musculus [6] = experiment: fCmax associated with acute adverse effect in mouse at 25 to 50 mg/kg, po; format: ADME, organism-based; conditions: in vivo
Summary of the method: (§2)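 Mouse tolerability studies at multiple doses, oral or intraperitoneal. Minimum unbound plasma concentration associated with adverse effects (total Cmax converted to unbound) compared with IC50 for inhibition of MEK1 S298 phosphorylation in cells.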

[7] = Ratio of fCmax associated with acute adverse effect in mouse at 25 to 50 mg/kg, po to IC50 for PAK1/2-mediated phosphorylation of MEK1 at serine 298 in human EBC1 cells
Summary of the method: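 Mouse tolerability studies at multiple doses, given p.o. or i.p. Total plasma concentrations were converted to unbound levels. The minimum unbound Cmax linked to adverse effects was set against the cellular IC50 for inhibition of MEK1 S298 phosphorylation.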

Mus musculus [8] = experiment: Toxicity in mouse at 100 mg/kg, ip; format: organism-based; conditions: in vivo
[9] = Fraction unbound in mouse plasma at 100 mg/kg, ip; format: ADME, organism-based
[10] = Cmax associated with acute adverse effect in mouse at 100 mg/kg, ip; format: ADME, organism-based; parameters: dose 100 mg/kg, route intraperitoneal; conditions: in vivo; summary of the method: as §1
Mus musculus [11] = experiment: fCmax associated with acute adverse effect in mouse at 100 mg/kg, ip; format: ADME, organism-based; conditions: in vivo; summary of the method: as §2
[12] = Ratio of fCmax associated with acute adverse effect in mouse at 100 mg/kg, ip to IC50 for PAK1/2-mediated phosphorylation of MEK1 at serine 298 in human EBC1 cells
[13] = Cmax associated with acute adverse effect in mouse at 50 mg/kg, ip; format: ADME, organism-based; parameters: dose 50 mg/kg, route intraperitoneal; conditions: in vivo; summary of the method: as §1
[14] = Fraction unbound in mouse plasma at 25 mg/kg, ip; format: ADME, organism-based
Mus musculus [15] = experiment: fCmax associated with acute adverse effect in mouse at 25 mg/kg, ip; format: ADME, organism-based; conditions: in vivo; summary of the method: as §2
[16] = Ratio of fCmax associated with acute adverse effect in mouse at 25 mg/kg, ip to IC50 for PAK1/2-mediated phosphorylation of MEK1 at serine 298 in human EBC1 cells
[17] = Fraction unbound in mouse plasma at 150 to 300 mg/kg, ip; format: ADME, organism-based
[18] = Cmax associated with acute adverse effect in mouse at 150 to 300 mg/kg, ip; format: ADME, organism-based; conditions: in vivo; summary of the method: as §1
Mus musculus [19] = experiment: fCmax associated with acute adverse effect in mouse at 150 to 300 mg/kg, ip; format: ADME, organism-based; conditions: in vivo; summary of the method: as §2
[20] = Ratio of fCmax associated with acute adverse effect in mouse at 150 to 300 mg/kg, ip to IC50 for PAK1/2-mediated phosphorylation of MEK1 at serine 298 in human EBC1 cells
Summary of the method: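 Mice were dosed at multiple levels, orally or intraperitoneally, and monitored for acute adverse signs. The minimum unbound plasma Cmax associated with adverse effects was converted from total drug concentration and compared with the cellular IC50 for phospho-MEK1 S298 inhibition.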

[21] = Fraction unbound in mouse plasma at 100 to 200 mg/kg, ip; format: ADME, organism-based
[22] = Cmax associated with acute adverse effect in mouse at 100 to 200 mg/kg, ip; format: ADME, organism-based; conditions: in vivo; summary of the method: as §1
Mus musculus [23] = experiment: fCmax associated with acute adverse effect in mouse at 100 to 200 mg/kg, ip; format: ADME, organism-based; conditions: in vivo; summary of the method: as §2
[24] = Ratio of fCmax associated with acute adverse effect in mouse at 100 to 200 mg/kg, ip to IC50 for PAK1/2-mediated phosphorylation of MEK1 at serine 298 in human EBC1 cells
[25] = Fraction unbound in mouse plasma at 50 to 100 mg/kg, ip; format: ADME, organism-based
[26] = Cmax associated with acute adverse effect in mouse at 50 to 100 mg/kg, ip; format: ADME, organism-based; conditions: in vivo; summary of the method: as §1
Mus musculus [27] = experiment: fCmax associated with acute adverse effect in mouse at 50 to 100 mg/kg, ip; format: ADME, organism-based; conditions: in vivo; summary of the method: as §2
[28] = Ratio of fCmax associated with acute adverse effect in mouse at 50 to 100 mg/kg, ip to IC50 for PAK1/2-mediated phosphorylation of MEK1 at serine 298 in human EBC1 cells; summary of the method: as §2
[29] = Cmax in mouse at 100 mg/kg, ip; format: ADME, organism-based; parameters: dose 100 mg/kg, route intraperitoneal; conditions: in vivo
Mus musculus [30] = experiment: fCmax in mouse at 100 mg/kg, ip; format: ADME, organism-based; conditions: in vivo; summary of the method: as §2
[31] = Cmax associated with acute adverse effect in rat; format: ADME, organism-based; conditions: in vivo
Rattus norvegicus [32] = species: Rattus norvegicus; experiment: fCmax associated with acute adverse effect in rat; format: ADME, organism-based; conditions: in vivo
Rattus norvegicus [33] = species: Rattus norvegicus; experiment: Toxicity in rat assessed as slow blood flow; format: organism-based; conditions: in vivo
Rattus norvegicus [34] = species: Rattus norvegicus; experiment: Toxicity in rat assessed as darkened blood; format: organism-based; conditions: in vivo
Rattus norvegicus [35] = species: Rattus norvegicus; experiment: Toxicity in rat assessed as hypoactivity; format: organism-based; conditions: in vivo
Rattus norvegicus [36] = species: Rattus norvegicus; experiment: Toxicity in rat assessed as hunched posture; format: organism-based; conditions: in vivo
Mus musculus [37] = experiment: Toxicity in mouse assessed as slow blood flow at 60 to 80 mg/kg, po; format: organism-based; conditions: in vivo
Mus musculus [38] = experiment: Toxicity in mouse assessed as darkened blood at 60 to 80 mg/kg, po; format: organism-based; conditions: in vivo
Mus musculus [39] = experiment: Toxicity in mouse assessed as hypoactivity at 60 to 80 mg/kg, po; format: organism-based; conditions: in vivo
Mus musculus [40] = experiment: Toxicity in mouse assessed as hunched posture at 60 to 80 mg/kg, po; format: organism-based; conditions: in vivo
[41] = Fraction unbound in mouse plasma at 60 to 80 mg/kg, po; format: ADME, organism-based
[42] = Cmax associated with acute adverse effect in mouse at 60 to 80 mg/kg, po; format: ADME, organism-based; conditions: in vivo; summary of the method: as §1
Mus musculus [43] = experiment: fCmax associated with acute adverse effect in mouse at 60 to 80 mg/kg, po; format: ADME, organism-based; conditions: in vivo; summary of the method: as §2

Chain of Serine/threonine-protein kinase PAK 1 (Q13153 whole entry, the tested form may be a part): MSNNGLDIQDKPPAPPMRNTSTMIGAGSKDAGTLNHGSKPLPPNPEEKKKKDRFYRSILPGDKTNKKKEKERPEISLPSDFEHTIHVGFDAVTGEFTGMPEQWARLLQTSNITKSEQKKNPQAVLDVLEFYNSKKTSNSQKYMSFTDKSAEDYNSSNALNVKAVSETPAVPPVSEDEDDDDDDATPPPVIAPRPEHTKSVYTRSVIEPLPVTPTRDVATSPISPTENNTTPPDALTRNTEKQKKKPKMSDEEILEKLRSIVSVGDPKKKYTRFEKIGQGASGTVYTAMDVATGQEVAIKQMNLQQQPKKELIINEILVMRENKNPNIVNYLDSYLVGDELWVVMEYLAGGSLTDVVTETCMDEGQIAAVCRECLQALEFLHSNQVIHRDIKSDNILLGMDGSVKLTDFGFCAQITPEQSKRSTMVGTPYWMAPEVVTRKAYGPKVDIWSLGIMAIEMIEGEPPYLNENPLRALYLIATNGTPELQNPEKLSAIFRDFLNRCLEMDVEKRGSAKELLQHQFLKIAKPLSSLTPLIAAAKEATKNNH
Chain of Serine/threonine-protein kinase PAK 2 (Q13177 whole entry): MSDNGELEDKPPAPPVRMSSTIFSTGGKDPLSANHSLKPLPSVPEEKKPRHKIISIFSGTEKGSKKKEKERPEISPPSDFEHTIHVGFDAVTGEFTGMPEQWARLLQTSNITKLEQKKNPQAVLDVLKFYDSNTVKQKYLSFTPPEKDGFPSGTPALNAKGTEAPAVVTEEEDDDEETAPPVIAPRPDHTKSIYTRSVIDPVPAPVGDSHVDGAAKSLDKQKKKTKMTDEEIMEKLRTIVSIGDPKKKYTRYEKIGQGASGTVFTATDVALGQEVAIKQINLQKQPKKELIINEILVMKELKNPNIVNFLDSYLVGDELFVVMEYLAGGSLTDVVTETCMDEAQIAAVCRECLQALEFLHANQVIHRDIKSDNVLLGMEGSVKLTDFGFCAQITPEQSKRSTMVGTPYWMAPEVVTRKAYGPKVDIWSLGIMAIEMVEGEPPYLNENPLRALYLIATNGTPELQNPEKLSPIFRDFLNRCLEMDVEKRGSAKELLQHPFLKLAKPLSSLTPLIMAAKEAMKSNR

## CNc1ncc2cc(-c3ccc(-n4cncc(C)c4=O)cc3Cl)c(=O)n(CCOC)c2n1
[1]
  Ki: 22 nM
[2]
  IC50: 800 nM
[3]
  Ki: 39 nM
[4]
  fraction unbound: 0.059
[5]
  Cmax: 14 µM
Mus musculus [6]
  fCmax: 0.85 µM
[7]
  Ratio: 1

## CCc1cccn(-c2ccc(-c3cc4cnc(NC)nc4n(C[C@H]4CNCCO4)c3=O)c(Cl)c2)c1=O
Mus musculus [8]
  Activity: Toxic
[1]
  Ki: 11 nM
[2]
  IC50: 240 nM
[3]
  Ki: 9.5 nM
[9]
  fraction unbound: 0.027
[10]
  Cmax: 28 µM
Mus musculus [11]
  fCmax: 0.76 µM
[12]
  Ratio: 1

## N[C@H]1CC[C@H](CNc2nccc(Nc3cc(C(F)(F)F)ccn3)n2)CC1
[13]
  Cmax: 26 µM
[14]
  fraction unbound: 0.063
Mus musculus [15]
  fCmax: 1.6 µM
[16]
  Ratio: 1

## CNc1ncc2cc(-c3ccc(-n4cccc(C)c4=O)cc3C3CC3)c(=O)n(C[C@@H]3CNCCO3)c2n1
[1]
  Ki: 950 nM
[2]
  IC50: 15000 nM
[3]
  Ki: 3670 nM
[17]
  fraction unbound: 0.025
[18]
  Cmax: 63 µM
Mus musculus [19]
  fCmax: 1.6 µM
[20]
  Ratio: 1

## Cc1cncc(-c2ccc(-c3cc4cncnc4n(C[C@H]4CC[C@H](N)CC4)c3=O)c(Cl)c2)n1
[1]
  Ki: 372 nM
[2]
  IC50: 6000 nM
[3]
  Ki: 940 nM
[21]
  fraction unbound: 0.104
[22]
  Cmax: 59 µM
Mus musculus [23]
  fCmax: 6.1 µM
[24]
  Ratio: 1

## Cc1nccn(-c2ccc(-c3cc4cnc(NC5COC5)nc4n(CC4CCNCC4(F)F)c3=O)c(Cl)c2)c1=O (single isomer, unassigned)
[1]
  Ki: 5.2 nM
[2]
  IC50: 280 nM
[3]
  Ki: 4.6 nM
[25]
  fraction unbound: 0.076
[26]
  Cmax: 12 µM
Mus musculus [27]
  fCmax: 0.89 µM
[28]
  Ratio: 1

## CNc1ncc2cc(-c3ccc(-n4ccc(C)cc4=O)cc3Cl)c(=O)n(C[C@H]3CNCCO3)c2n1
[1]
  Ki: 943 nM
[2]
  IC50: > 30000 nM
[3]
  Ki: 2300 nM
[9]
  fraction unbound: 0.143
[29]
  Cmax: 40 µM
Mus musculus [30]
  fCmax: 5.7 µM

## CCn1c(=O)c(-c2ccc(-c3cncc(C)n3)cc2Cl)cc2cnc(NCCC3CCN(C)CC3)nc21
[31]
  Cmax: 4 µM
Rattus norvegicus [32]
  fCmax: 0.076 µM
Rattus norvegicus [33]
  Activity: Toxic
Rattus norvegicus [34]
  Activity: Toxic
Rattus norvegicus [35]
  Activity: Toxic
Rattus norvegicus [36]
  Activity: Toxic
Mus musculus [37]
  Activity: Toxic
Mus musculus [38]
  Activity: Toxic
Mus musculus [39]
  Activity: Toxic
Mus musculus [40]
  Activity: Toxic
[41]
  fraction unbound: 0.017
[42]
  Cmax: 16 µM
Mus musculus [43]
  fCmax: 0.27 µM
